Results pooled from the literature.
Each line is one published result; the experiments were not run side by side.
Cell line: A2780
Effect on: cell growth or viability

`CC[C@@H]1C=CC(=O)O[C@@H]1C[C@@H](O)[C@H](C)[C@H](OC)[C@@H](C)Cc1ccc(F)cc1` gave a GI50 of 215 nM (MTT; 48 h).
With `CCC[C@H](Nc1nc(-c2ccc(NC(=O)NCC)c(OC)c2)ncc1C)c1cccnc1` the IC50 was 54.6 nM (fluorescence; 72 h).
With `CC(C)C(=O)Nc1ccc([N+](=O)[O-])c(C(F)(F)F)c1` the IC50 was greater than 50000 nM (CCK-8; 48 h).
`CC[C@]1(O)C[C@H]2CN(CCc3c([nH]c4ccccc34)[C@@](C(=O)OC)(c3cc4c(cc3OC)N(C=O)[C@H]3[C@@](O)(C(=O)OC)[C@H](OC(C)=O)[C@]5(CC)C=CCN6CC[C@]43[C@@H]65)C2)C1` gave an IC50 of 0.22 nM (fluorescence; 72 h).
With `Nc1ccn([C@@H]2O[C@H](CO)[C@@H](O)C2(F)F)c(=O)n1` the IC50 was 4.7 nM (CCK-8; 72 h).
`COc1c2c(cc3c1OCO3)[C@]13C=C[C@H](OC)C[C@H]1N(C2)C[C@H]3OC(=O)c1cccc(C)c1` gave an IC50 of greater than 10000 nM (WST-1).
`C[C@H]1O[C@@H](n2cc(F)c(=O)[nH]c2=O)[C@H](O)[C@@H]1O` gave an IC50 of greater than 50000 nM (CCK-8; 48 h).
For `Cc1[nH]c2ccccc2c1CCNCc1ccc(/C=C/C(=O)NO)cc1`, the IC50 was 3.9 nM (crystal violet; 48 h).
For `COc1ccc(C(=O)O[C@@H]2CN3Cc4c(cc5c(c4OC)OCO5)[C@@]24C=C[C@H](OC)C[C@@H]34)cc1OC`, the IC50 was 6000 nM (WST-1).
`CC[C@@H]1C=CC(=O)O[C@@H]1C[C@@H](OC)[C@H](C)[C@H](OC)[C@@H](C)Cc1ccc(F)cc1` gave a GI50 of 1930 nM (MTT; 48 h).
The EC50 of `Cc1ccc2ccc3ccc(C)nc3c2n1.[C-]#[N+]c1ccc(C)cc1.[C-]#[O+].[C-]#[O+].[C-]#[O+].[Re+]` is reported as 1400 nM (MTT; 24 h).
For `COc1ccc(C(=O)O[C@@H]2CN3Cc4c(cc5c(c4OC)OCO5)[C@@]24C=C[C@H](OC)C[C@@H]34)cc1`, the IC50 was greater than 10000 nM (WST-1).
For `CC[C@@H]1C=CC(=O)O[C@@H]1C[C@@H](O)[C@H](C)[C@H](OC)[C@@H](C)Cc1ccccc1`, the GI50 was 81.9 nM (MTT; 48 h).
`CC(=O)O[C@H]1C(=O)[C@@]2(C)[C@H]([C@H](OC(=O)c3ccccc3)[C@]3(O)C[C@H](OC(=O)[C@H](O)[C@@H](NC(=O)c4ccccc4)c4ccccc4)C(C)=C1C3(C)C)[C@]1(OC(C)=O)CO[C@@H]1C[C@@H]2O` gave an IC50 of 8.2 nM (CCK-8; 72 h).
